Source: PubChem (The Scripps Research Institute Molecular Screening Center)
CHRM1 antagonist = antagonists of human M1 muscarinic receptor | actives 1.3% (n = 360,000) | P11229 | CHO-K1 hM1, Fluo-8 calcium fluorescence, ACh EC80 antagonist | inhibition, % at 3 µM;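 active = percent inhibition above its own plate's cutoff, namely the mean of that plate's compound wells plus 3 SD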;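 also: peak over basal fluorescence ratio during 140 s after agonist addition; 0% = ACh EC80 plus DMSO and 100% = DMSO alone without agonist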
Target sequence (P11229 whole entry, looked up): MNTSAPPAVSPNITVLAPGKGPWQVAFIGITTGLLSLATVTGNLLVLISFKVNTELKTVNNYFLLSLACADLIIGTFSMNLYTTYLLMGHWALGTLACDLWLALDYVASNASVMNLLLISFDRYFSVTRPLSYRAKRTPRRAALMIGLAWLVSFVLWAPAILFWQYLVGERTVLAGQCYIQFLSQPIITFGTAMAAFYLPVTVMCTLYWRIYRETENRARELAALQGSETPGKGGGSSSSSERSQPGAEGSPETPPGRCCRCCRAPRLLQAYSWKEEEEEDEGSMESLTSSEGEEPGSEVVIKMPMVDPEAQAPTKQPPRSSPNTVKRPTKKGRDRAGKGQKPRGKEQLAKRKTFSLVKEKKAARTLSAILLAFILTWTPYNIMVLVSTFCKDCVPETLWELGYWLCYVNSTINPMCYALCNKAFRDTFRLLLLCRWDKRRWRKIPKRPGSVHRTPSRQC
TAAR1 antagonist = human TAAR1 antagonism | Q96RJ0 | CHO RD-HGA16 TAAR1, Fluo-8 calcium fluorescence, antagonist | inhibition, % at 3 µM | actives 1.5% (n = 360,000);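 active = inhibition above a per-plate cutoff, the mean inhibition of test compounds on that plate plus 3 SD, cut at about 49% in these data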;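 also: 0% = DMSO plus EC80 beta-PEA response and 100% = DMSO alone without agonist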
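Material: CHO RD-HGA16 cells bearing hTAAR1; compound dosing: one-point dosing, 3 µM nominal final; schedule: dye loading 75 min at 37 °C, then 30 min room temperature; measured by: calcium fluorescence with Fluo-8; control set: vehicle and agonist controls; replication: n of 1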
TAAR1 ag = human TAAR1 agonism; CHO RD-HGA16 TAAR1, Fluo-8 calcium fluorescence; vehicle wells 0%, saturating PEA agonist 100%; activation, % at 3 µM; actives 0.99% (n = 360,000); AID 624467;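 active = activation above the mean activation of all test compounds in the run plus 3 SD, cut at about 38% in these data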
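Benchmarks: low control DMSO, high control PEA (EC100); System: CHO RD-HGA16 cells carrying human TAAR1 plus Gα16; Detection: Fluo-8 fluorescence, 5 s baseline then 140 s kinetic read; Schedule: 17-24 h plating, Fluo-8 75 min 37 °C, 30 min RT; Read-out basis: % activation from peak over basal fluorescence ratio, DMSO-to-PEA scaled.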
m5-HT2A agonist = mouse HTR2A agonism via beta-arrestin recruitment; CHO-K1 mHTR2A beta-arrestin complementation, luminescence; percent of 30 µM serotonin response; P35363; actives 0.66% (n = 360,000); activation, % at 7.6 µM;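 active = activation above a run cutoff, the mean activation of all tested compounds plus 3 SD, cut at about 14% in these data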;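 also: 0% = plate median of compound wells and 100% = 30 µM serotonin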
CHRM1 agonist = human M1 muscarinic receptor agonism. activation, % at 3 µM. AID 588814. CHO-K1 hM1, Fluo-8 calcium fluorescence, agonist mode; 0% DMSO, 100% acetylcholine EC100. actives 0.33% (n = 360,000). P11229;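 active = activation above the run's mean compound activation plus 3 SD, cut at about 16% in these data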;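 also: peak over basal fluorescence ratio within a 140 s kinetic read after compound addition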
CHRM1 PAM = positive allosteric modulators of human M1 muscarinic receptor; P11229; CHO-K1 hM1, Fluo-8 calcium fluorescence, ACh EC20; 0% = ACh EC20, 100% = maximal ACh; activation, % at 3 µM; actives 0.088% (n = 360,000); AID 588819; in the data active = activation above about 19%, passing the limit was not always enough
TAAR1 ag conf = confirmation of human TAAR1 agonists. CHO RD-HGA16 TAAR1, Fluo-8 calcium fluorescence; scaled: DMSO 0%, maximal phenethylamine 100%. activation, % at 3 µM. actives 82% (n = 2,400). shares compounds with TAAR1 ag;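 active = activation above a cutoff set at the run's mean compound activation plus 3 SD, cut at about 39% in these data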
Ga16 nonsel ag = nonselective agonist in parental cells, TAAR1 agonist counter-screen; shares compounds with TAAR1 ag; CHO-Ga16 parental, Fluo-8 calcium fluorescence; normalized to maximal ATP response, DMSO zero; activation, % at 3 µM; actives 50% (n = 2,400);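 active = activation above the run cutoff, the mean activation over all tested wells plus 3 SD, cut at about 12% in these data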;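 also: 0% = DMSO wells and 100% = maximal ATP response on the peak over basal ratio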
TAAR1 desens = counter-screen for human TAAR1 agonists: agonists that desensitize TAAR1; actives 46% (n = 2,400); inhibition, % at 3 µM; CHO RD-HGA16 hTAAR1, Fluo-8 calcium, beta-PEA response inhibition; shares compounds with TAAR1 ag;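 active = inhibition above the run cutoff, the mean inhibition of all test compounds plus 3 SD, cut at about 49% in these data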;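 also: beta-PEA stimulus applied at its EC80; loss of beta-PEA calcium signal after compound pretreatment read as receptor desensitization; 0% = DMSO with beta-PEA at EC80 and 100% = DMSO alone without agonist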
Ga16 nonsel ant = nonselective Ga16 antagonism, counter-screen; inhibition, % at 3 µM; actives 39% (n = 2,400); CHO-Ga16 ATP-induced calcium, Fluo-8 fluorescence; shares compounds with TAAR1 ag;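 active = inhibition above the plate's mean compound inhibition plus 3 SD, computed per plate, cut at about 22% in these data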;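 also: 0% = EC80 ATP with DMSO and 100% = DMSO wells without ATP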
* = called active by the depositor; . = not tested or not shown. Most compounds without a hit are left out; they make up all but 3.9% or so of the library.

SMILES	CHRM1 antagonist	TAAR1 antagonist	TAAR1 ag	m5-HT2A agonist	CHRM1 agonist	CHRM1 PAM	TAAR1 ag conf	Ga16 nonsel ag	TAAR1 desens	Ga16 nonsel ant
CCOC(=O)/C(=C/C=C1\Sc2cc(C)c(C)cc2N1CC)C(C)=O	32.6*	107.2*	378.5*	2.6	51.4*	-16.0	159.9*	126.2*	90.6*	83.8*
CCC(Sc1nncn1C)C(=O)Nc1nnc(-c2ccccc2Cl)s1 (configuration not stated)	-12.3	-7.5	2.3	-6.1	-7.6	3.8	.	.	.	.
CCN(CC(=O)Nc1ccccc1C(F)(F)F)C(=O)C1CSC2(C)CCC(=O)N12 (configuration not stated)	-18.4	-22.1	2.0	-3.7	-2.3	3.9	.	.	.	.
COc1cc2c(c3ccccc13)CCCC2=O	-5.0	-10.3	-2.1	-1.4	-5.3	1.8	.	.	.	.
CCN(C(=O)CSc1ncccn1)c1c(N)n(Cc2ccccc2)c(=O)[nH]c1=O	-1.4	0.6	0.4	3.9	0.8	5.2	.	.	.	.
O=C(COC(=O)c1ccccc1Nc1ccc(SC(F)F)cc1)NC1CC1	17.1	17.6	1.8	9.0	-2.5	-9.9	.	.	.	.
Cc1ccc(CNC(=O)c2cccnc2Sc2cccc(Cl)c2)cc1	-5.9	30.1	73.0*	1.2	22.4*	7.2	82.4*	39.8*	47.2	34.6*
O=C(c1cc(-c2ccccc2)on1)N1CCc2ccccc2C1	-4.5	-0.6	48.4*	-0.6	-7.9	4.6	11.9	3.0	2.4	11.4
OCCNc1nc(Nc2cccc(O)c2)nc2ccccc12	4.0	83.6*	96.8*	3.9	-7.5	-1.3	101.1*	1.0	97.7*	7.3
CN1CC=C2C(C#N)=C(N)C(C#N)(C#N)C(CCc3ccccc3)C2C1 (configuration not stated)	-2.3	.	.	-3.6	-1.3	-4.3	.	.	.	.
C[n+]1c2cc(N)ccc2cc2ccc(N)cc21	14.4	15.2	82.0*	-1.1	204.7*	-17.1	102.7*	123.3*	23.6	42.4*
O=C(CSC(=S)N1CCCC1)NCCc1ccccc1	-12.0	87.5*	97.4*	-4.7	-5.4	7.9	87.9*	3.1	98.1*	6.2
O=C(CN1CCN(S(=O)(=O)c2ccc(Br)cc2)CC1)N/N=C/c1cccnc1	-6.6	-3.9	2.6	-1.0	-6.2	3.4	.	.	.	.
COc1ccccc1CCn1cnc(-c2ccc(OC)c(OC)c2)c1CC(C)C	.	68.1*	54.4*	.	.	.	93.2*	24.2*	84.2*	45.2*
CC1(C)NC(=O)N(CC(O)CN2CCOCC2)C1=O (configuration not stated)	-4.4	-0.8	8.3	1.6	-1.7	9.0	.	.	.	.
COc1ccc(/C=C/C(=O)Nc2c(C(=O)O)[nH]c3ccccc23)cc1OC	-13.9	-12.2	1.2	6.2	-2.2	12.3	.	.	.	.
Cc1onc(-c2ccccc2Cl)c1C(=O)Oc1cccc2cccnc12	3.2	-6.5	1.2	3.1	-4.2	4.4	.	.	.	.
COc1cc2c(c(OC)c1OC)C1(CCCCC1)CC2NCC=C(C)C (configuration not stated)	.	0.0	49.5*	.	.	.	11.8	0.9	-9.6	0.7
COc1ccc(S(=O)(=O)NC(=O)C2(C)CCN2C(=O)Cc2cc(C)cc(C)c2)cc1OC (configuration not stated)	15.0	6.7	-0.3	-1.5	-2.9	-7.2	.	.	.	.
CSCCC(NS(=O)(=O)c1ccc2c(c1)OCCO2)C(=O)NCCc1ccccn1 (configuration not stated)	-0.8	3.1	0.5	-1.1	-1.4	5.6	.	.	.	.
FC(F)(F)c1cccnc1Oc1ccc(C2=NCCS2)cc1	-6.0	56.7*	84.2*	4.9	23.6*	1.1	58.2*	58.5*	62.2*	42.6*
CC(=NCCCN(C)C)C1=C(O)c2ccccc2C1=O	2.0	-7.7	6.0	-4.2	-5.7	1.5	.	.	.	.
CCCc1nc2cc(C)c(Br)c(C)n2c1Cc1ccsc1	.	3.5	3.0	2.7	.	.	.	.	.	.
Cc1cc(/C=C2\C(=N)N3N=C(C(C)C)SC3=NC2=O)c(C)n1Cc1ccccc1	-10.2	7.4	7.9	-0.4	2.5	4.3	.	.	.	.
CC(C)c1c(C(=O)N/N=C/c2ccc(OCc3ccc(F)cc3)cc2)nnn1-c1nonc1N	6.7	-7.1	2.9	-1.4	-1.1	2.0	.	.	.	.
SMILES	CHRM1 antagonist	TAAR1 antagonist	TAAR1 ag	m5-HT2A agonist	CHRM1 agonist	CHRM1 PAM	TAAR1 ag conf	Ga16 nonsel ag	TAAR1 desens	Ga16 nonsel ant
CC(=O)c1ccc(N2CCN(c3ncccn3)CC2)cc1	-1.6	-9.1	1.4	2.3	5.5	8.6	.	.	.	.
CCCNC(=O)C1(C)CCN(Cc2ccc(Oc3ccccc3)cc2)C1 (configuration not stated)	14.1	-2.5	1.8	-7.5	-5.8	-19.6	.	.	.	.
COCCN(C(=O)CSc1nnc(C)n1-c1ccc(C)cc1)c1c(N)n(Cc2ccccc2)c(=O)[nH]c1=O	-5.7	-34.3	5.7	8.5	-2.2	6.3	.	.	.	.
CCCC[C@@H]1CNCCN1CCc1cccc(F)c1	-4.2	2.4	61.9*	2.0	-13.0	-11.2	75.1*	9.1	45.6	9.6
CCOc1ccc(NS(=O)(=O)c2ccc(C(=O)NCc3ccncc3)cc2)cc1	-7.6	19.2	32.7	-6.9	12.0	14.0	.	.	.	.
O=C(COc1ccc(Cl)cc1Cl)Nc1ccc(CN2CCCCC2)cc1	21.1*	7.4	50.5*	-3.4	-14.1	-34.5	84.1*	39.6*	40.8	26.8*
O=C(c1ccc(-n2cncn2)c([N+](=O)[O-])c1)N1CCN(S(=O)(=O)c2ccccc2F)CC1	-3.2	12.8	1.9	-2.5	-4.6	-1.5	.	.	.	.
COc1cc2sc(-c3ccc(S(C)(=O)=O)cc3)c(C#CCO)c2cc1OC	-2.3	12.5	5.6	5.5	2.7	13.6	.	.	.	.
Cc1cc(C)c(OCCCCNCc2ccccc2)c(Cl)c1	10.7	-8.2	48.0*	3.0	-3.4	-9.6	48.0*	21.7*	23.1	23.9*
